{"data": "Measurements collected from several papers", "read-out": "cell growth or viability", "note": "Lines come from different studies, so protocols differ."}
{"SMILES": "O=C(Nc1ccccc1CO)c1c[nH]c2ccc(Cl)cc12", "cell line": "SK-N-BE", "method": "MTT", "IC50 [µM]": 17}
{"SMILES": "CCn1c(C)c(N=Nc2ccccc2)sc1=NN=C(C)c1c(O)c2ccccc2oc1=O", "cell line": "human Skin fibroblast", "method": "MTT", "time": "48 h", "IC50 [µM]": "> 100"}
{"SMILES": "Cc1cc(-c2nc(C(=O)Nc3cc4oc(N5CCOCC5)nc4nc3N3CC[C@@H](O)C3)co2)ccn1", "cell line": "B16-F10", "time": "5 days", "IC50 [µM]": 0.55}
{"SMILES": "CCn1c(C)csc1=NN=C(C)c1c(O)c2ccccc2oc1=O", "cell line": "human Skin fibroblast", "method": "MTT", "time": "48 h", "IC50 [µM]": "> 100"}
{"SMILES": "CC[C@H](C)[C@@H]([C@@H](CC(=O)N1CCC[C@H]1[C@H](OC)[C@@H](C)C(=O)N[C@@H](Cc1ccccc1)C(=O)O)OC)N(C)C(=O)[C@@H](NC(=O)[C@@H](NC)C(C)C)C(C)C", "cell line": "M21", "method": "MTT", "time": "72 h", "IC50 [µM]": "> 1"}
{"SMILES": "CC(=NN=c1[nH]c(C)c(N=Nc2ccc(C)cc2)s1)c1c(O)c2ccccc2oc1=O", "cell line": "human Skin fibroblast", "method": "MTT", "time": "48 h", "IC50 [µM]": "> 100"}
{"SMILES": "Cc1c(C(=O)Nc2ccc(N3C[C@@H](C)O[C@@H](C)C3)nc2)cccc1-c1ccc(OC(F)(F)F)cc1", "cell line": "MB002", "time": "7 days", "IC50 [µM]": "> 10"}
{"SMILES": "COc1cc([C@@H]2c3cc4c(cc3[C@@H](O[C@@H]3O[C@@H]5CO[C@@H](C)O[C@H]5[C@H](O)[C@H]3O)[C@H]3COC(=O)[C@H]23)OCO4)cc(OC)c1O", "cell line": "human Skin fibroblast", "time": "48 h", "IC50 [µM]": 5}
{"SMILES": "O=C(N/N=C/c1c(O)ccc2ccccc12)c1cc(-c2ccc3ccccc3c2)n[nH]1", "cell line": "WM278", "method": "MTS", "time": "72 h", "IC50 [µM]": 6.1}
{"SMILES": "Cc1ccc2[nH]c(=O)c3cc(C(=O)NCCCN(C)Cc4ccccc4)sc3c2c1", "cell line": "CFPAC-1", "method": "MTT", "time": "24 h", "IC50 [µM]": 16.8}
{"SMILES": "CC1(C)CC[C@]2(C(=O)O)CC[C@]3(C)C(=CC[C@@H]4[C@@]5(C)CC[C@H](O)C(C)(C)[C@@H]5CC[C@]43C)[C@@H]2C1", "cell line": "human Skin fibroblast", "method": "MTT", "time": "48 h", "IC50 [µM]": 63.6}
{"SMILES": "CC[C@]1(O)C[C@@H]2CN(CCc3c([nH]c4ccccc34)[C@@](C(=O)OC)(c3cc4c(cc3OC)N(C)[C@H]3[C@@](O)(C(=O)OC)[C@H](OC(C)=O)[C@]5(CC)C=CCN6CC[C@]43[C@@H]65)C2)C1", "cell line": "KB 3-1", "method": "MTT", "IC50 [µM]": 0.0526}
{"SMILES": "CCn1c(-c2nnc(NC(=O)c3cc4c([nH]c5ccccc54)c(-c4cc(OC)c(OC)c(OC)c4)n3)s2)cc2ccccc21", "cell line": "BT-474", "method": "MTT", "time": "72 h", "IC50 [µM]": 19.5}
{"SMILES": "CCn1c(=O)c(-c2ccc(-c3cncs3)cc2Cl)cc2cnc(Nc3ccc(N4CCN(C)CC4)cc3)nc21", "cell line": "CFPAC-1", "method": "MTT", "time": "24 h", "IC50 [µM]": 6.92}
{"SMILES": "CC1(C)[C@@H](O)CC[C@]2(C)[C@H]3C(=O)C=C4[C@@H]5C[C@@](C)(C(=O)O)CC[C@]5(C)CC[C@@]4(C)[C@]3(C)CC[C@@H]12", "cell line": "human Skin fibroblast", "method": "MTT", "time": "48 h", "IC50 [µM]": 48.2}
{"SMILES": "Cn1cnc2c(F)c(Nc3ccc(Br)cc3Cl)c(C(=O)NOCCO)cc21", "cell line": "MB002", "time": "7 days", "IC50 [µM]": "> 10"}
{"SMILES": "CC(=NN=c1[nH]c(C)c(N=Nc2ccccc2)s1)c1c(O)c2ccccc2oc1=O", "cell line": "human Skin fibroblast", "method": "MTT", "time": "48 h", "IC50 [µM]": "> 100"}
{"SMILES": "Cn1c(-c2nnc(NC(=O)c3cc4c([nH]c5ccccc54)c(-c4ccccc4)n3)s2)cc2ccccc21", "cell line": "BT-474", "method": "MTT", "time": "72 h", "IC50 [µM]": 17.6}
{"SMILES": "O=c1[nH]cc(S(=O)(=O)Nc2cccc(-c3nnc(-c4cccc(Cl)c4)o3)c2)c(=O)[nH]1", "cell line": "SK-MES-1", "method": "MTT", "time": "24 h", "IC50 [µM]": 13.9}
{"SMILES": "N#Cc1ccc(COC[C@H]2O[C@@H](n3c(NCc4ccc(Cl)c(Cl)c4)nc4c(N)ncnc43)[C@H](O)[C@@H]2O)cc1", "cell line": "HD-MB03", "IC50 [µM]": 3.36}
{"SMILES": "CCn1c(-c2nnc(NC(=O)c3cc4c([nH]c5ccccc54)c(-c4ccc(C)cc4)n3)s2)cc2ccccc21", "cell line": "BT-474", "method": "MTT", "time": "72 h", "IC50 [µM]": 19.5}
{"SMILES": "CC(=NN=C1SCC(=O)N1C)c1c(O)c2ccccc2oc1=O", "cell line": "human Skin fibroblast", "method": "MTT", "time": "48 h", "IC50 [µM]": "> 100"}
{"SMILES": "O=C(Nc1nnc(-c2cc3ccccc3[nH]2)s1)c1cc2c([nH]c3ccccc32)c(-c2ccc(F)cc2)n1", "cell line": "BT-474", "method": "MTT", "time": "72 h", "IC50 [µM]": 9.2}
{"SMILES": "CCc1cc2c(cc1N1CCC(N3CCOCC3)CC1)C(C)(C)c1[nH]c3cc(C#N)ccc3c1C2=O", "cell line": "MB002", "time": "7 days", "IC50 [µM]": 0.396}
{"SMILES": "CC(C)c1cc(-c2n[nH]c(=O)n2-c2ccc3c(ccn3C)c2)c(O)cc1O", "cell line": "B16-F10", "method": "imaging", "time": "24 h", "IC50 [µM]": 0.321}
{"SMILES": "CC(C)C[C@H](NC(=O)[C@H](Cc1ccccc1)NC(=O)c1cnccn1)B(O)O", "cell line": "SK-LU-1", "method": "ATP luminescence", "IC50 [µM]": 0.01}
{"SMILES": "O=C(Nc1nnc(-c2cc3ccccc3[nH]2)s1)c1cc2c([nH]c3ccccc32)c(-c2ccc(Cl)cc2)n1", "cell line": "BT-474", "method": "MTT", "time": "72 h", "IC50 [µM]": 8.68}
{"SMILES": "C[C@]1(c2nc3c(C(N)=O)cccc3[nH]2)CCCN1", "cell line": "HD-MB03", "time": "7 days", "IC50 [µM]": "> 10"}
{"SMILES": "CCn1c(C)c(N=Nc2ccc(C)cc2)sc1=NN=C(C)c1c(O)c2ccccc2oc1=O", "cell line": "human Skin fibroblast", "method": "MTT", "time": "48 h", "IC50 [µM]": "> 100"}
{"SMILES": "Cc1cc2c(F)c(Oc3ncnn4cc(OC[C@@H](C)O)c(C)c34)ccc2[nH]1", "cell line": "HD-MB03", "time": "7 days", "IC50 [µM]": "> 10"}
{"SMILES": "COc1cc(Nc2nccc(-c3cnn4nc(OC)ccc34)n2)cc(C(F)(F)F)c1", "cell line": "SW948", "method": "ATP luminescence", "IC50 [µM]": 3}
{"SMILES": "CS(=O)(=O)c1ccc(C(=O)Nc2ccc(Cl)c(-c3ccccn3)c2)c(Cl)c1", "cell line": "HD-MB03", "time": "7 days", "IC50 [µM]": "> 10"}
{"SMILES": "Oc1ccc(Nc2nc(-c3ccc(Cl)cc3)cs2)cc1", "cell line": "WM278", "method": "MTS", "time": "48 h", "IC50 [µM]": 21.4}
{"SMILES": "CCOC(=O)c1sc(=NN=C(C)c2c(O)c3ccccc3oc2=O)n(C)c1C", "cell line": "human Skin fibroblast", "method": "MTT", "time": "48 h", "IC50 [µM]": "> 100"}
{"SMILES": "COc1ccc(-c2nc(C(=O)Nc3nnc(-c4cc5ccccc5n4C)s3)cc3c2[nH]c2ccccc23)cc1", "cell line": "BT-474", "method": "MTT", "time": "72 h", "IC50 [µM]": 14.1}
{"SMILES": "COc1cc(OC)c(/C=C/S(=O)(=O)Nc2ccc(OC)c(N)c2)c(OC)c1", "cell line": "MES-SA", "method": "trypan blue", "time": "96 h", "IC50 [µM]": 0.004}
{"SMILES": "COc1ccc(COc2cc3oc(=O)c4cc(C(C)O)ccc4c3cc2OC)cc1 (centres unmarked)", "cell line": "MB002", "time": "7 days", "IC50 [µM]": "> 10"}
{"SMILES": "CCn1c(C)c(C(C)=O)sc1=NN=C(C)c1c(O)c2ccccc2oc1=O", "cell line": "human Skin fibroblast", "method": "MTT", "time": "48 h", "IC50 [µM]": "> 100"}
